# Experimental data from ChEMBL document CHEMBL4385606, “3,5,7-Substituted Pyrazolo[4,3- d]pyrimidine Inhibitors of Cyclin-Dependent Kinases and Their Evaluation in Lymphoma Models” (J Med Chem, 2019).
# Activity calls are given as the source filed them. No cut-off for these calls is given here.
# How the values were obtained:
# HT = assay: Antiproliferative activity against human HT cells measured after 72 hrs by calcein AM dye-based fluorescence assay; assay type: functional
# Summary of the method: (§1)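 Cells exposed in triplicate to six concentrations for 72 h; calcein AM added for 1 h, live-cell fluorescence read at 485/538 nm (ex/em). GI50 taken from dose-response curves.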
# [1] = Antiproliferative activity against human RIVA cells assessed as growth inhibition measured after 72 hrs by calcein AM dye-based fluorescence assay; assay type: functional, cell-based; summary of the method: as §1
# OCI-Ly3 = assay: Antiproliferative activity against human OCI-LY3 cells assessed as growth inhibition measured after 72 hrs by calcein AM dye-based fluorescence assay; assay type: functional, cell-based; conditions: OCI-Ly3, 72 h; summary of the method: as §1
# [2] = Antiproliferative activity against human OCI-Ly2 cells assessed as growth inhibition measured after 72 hrs by calcein AM dye-based fluorescence assay; assay type: functional, cell-based; summary of the method: as §1
# [3] = Antiproliferative activity against human UPF7U cells assessed as growth inhibition measured after 72 hrs by calcein AM dye-based fluorescence assay; assay type: functional, cell-based; summary of the method: as §1
# Z-138 = assay: Antiproliferative activity against human Z138 cells assessed as growth inhibition measured after 72 hrs by calcein AM dye-based fluorescence assay; assay type: functional, cell-based; conditions: Z-138, 72 h; summary of the method: as §1
# CCRF-CEM = assay: Antiproliferative activity against human CEM cells assessed as growth inhibition measured after 72 hrs by calcein AM dye-based fluorescence assay; assay type: functional, cell-based; summary of the method: as §1
# [4] = test system: Panel NCI-60 (60 carcinoma cell lines); assay: Antiproliferative activity against human NCI60 cells after 48 hrs by sulforhodamine B assay; assay type: functional
# Homo sapiens [5] = species: Homo sapiens; assay: Induction of apoptosis in human Mino cells assessed as induction of PARP1 cleavage at 1.5 to 12.5 nM after 24 hrs by immunoblotting analysis; assay type: functional, cell-based
# Summary of the method: (§2)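 Lymphoma cell lines were cultured as the providers instruct and exposed to compound at several doses or for several times. Lysates were run on SDS-PAGE and blotted to nitrocellulose. Blots were blocked, incubated overnight with primary antibodies diluted in PBS with 5% milk and 0.1% Tween 20, then with peroxidase-conjugated secondaries, and detected by chemiluminescence on a CCD camera.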
# Homo sapiens [6] = species: Homo sapiens; assay: Induction of apoptosis in human Mino cells assessed as decrease in XIAP level at 1.5 to 12.5 nM after 24 hrs by immunoblotting analysis; assay type: functional, cell-based; summary of the method: as §2
# Homo sapiens [7] = species: Homo sapiens; assay: Induction of apoptosis in human Mino cells assessed as caspase 7 activation at 12.5 nM after 2 to 24 hrs by immunoblotting analysis; assay type: functional, cell-based; summary of the method: as §2
# Homo sapiens [8] = species: Homo sapiens; assay: Induction of apoptosis in human Mino cells assessed as effect on BCL-xL protein expression at 12.5 nM after 2 to 24 hrs by immunoblotting analysis; assay type: functional, cell-based; summary of the method: as §2
# [9] = target: Cyclin-dependent kinase 9 (Homo sapiens) (UniProt P50750); assay: Inhibition of CDK9 in human Mino cells assessed as decrease in phosphorylation of RNA polymerase 2 C-terminal domain at Ser 5 residue at 12.5 nM by immunoblotting analysis; assay type: cell-based; conditions: TDE = time-dependent effect
# Summary of the method: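 MINO lymphoma cells exposed to 12.5 nM for up to 24 h (time course). Lysates separated by SDS-PAGE, transferred to nitrocellulose, probed overnight with specific primary antibodies diluted in PBS with 5% milk and 0.1% Tween 20, then peroxidase-conjugated secondaries; chemiluminescence imaged with a CCD camera.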
# Homo sapiens [10] = assay: Antitumor activity against human Mino cells xenografted in NSG mouse assessed as inhibition of tumor growth at 10 mg/kg, iv administered daily measured every day during compound dosing by caliper method; assay type: functional, organism-based
# Summary of the method: (§3)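 Female NSG mice, 8-12 weeks old, given cells s.c.; once all had palpable tumors, daily i.v. tail-vein dosing at 10 mg/kg in PBS. Two perpendicular tumor diameters measured daily by caliper. Study ended when any mouse's tumor reached ≥2 cm. Groups: MINO n=10, MAVER-1 n=12, Hbl-2 n=8, VFN-M1 PDX n=10.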
# Maver1 [11] = assay: Antitumor activity against human Maver1 cells xenografted in NSG mouse assessed as inhibition of tumor growth at 10 mg/kg, iv administered daily measured every day during compound dosing by caliper method; assay type: functional, organism-based; summary of the method: as §3
# Homo sapiens [12] = assay: Antitumor activity against patient-derived VFN-M1 cells xenografted in NSG mouse assessed as inhibition of tumor growth at 10 mg/kg, iv administered daily measured every day during compound dosing by caliper method; assay type: functional, organism-based; summary of the method: as §3
# Mus musculus [13] = assay: Ex vivo antitumor activity against human Mino cells xenografted NSG mouse assessed as increase in cleaved caspase 7 expression at 5 to 10 mg/kg, iv measured after 24 hrs by immunoblotting analysis; assay type: functional, organism-based
# Summary of the method: (§4)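 NSG mice bearing palpable s.c. tumors received a single i.v. dose (5 or 10 mg/kg) and were euthanized after 24 h. Excised tumors were filtered through 45 µm nylon mesh, lysed and run on SDS-PAGE, transferred to nitrocellulose, probed overnight with primary antibodies in PBS with 5% milk and 0.1% Tween 20, then peroxidase secondaries, with chemiluminescent detection.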
# Mus musculus [14] = assay: Ex vivo antitumor activity against human Mino cells xenografted NSG mouse assessed as down regulation of XIAP expression at 5 to 10 mg/kg, iv measured after 24 hrs by immunoblotting analysis; assay type: functional, organism-based; summary of the method: as §4
# Mus musculus [15] = assay: Ex vivo antitumor activity against human Mino cells xenografted NSG mouse assessed as effect on BCL-2 expression at 5 to 10 mg/kg, iv measured after 24 hrs by immunoblotting analysis; assay type: functional, organism-based; summary of the method: as §4
# Mus musculus [16] = assay: Ex vivo antitumor activity against Maver1 xenografted NSG mouse assessed as down regulation of MCL-1 expression at 10 mg/kg, iv measured after 24 hrs by immunoblotting analysis; assay type: functional, organism-based; summary of the method: as §4
# Maver1 [17] = assay: Antitumor activity against human Maver1 cells xenografted in NSG mouse assessed as inhibition of tumor growth at 9 mg/kg measured on day 13 in presence of BCL2 inhibitor venetoclax by caliper method; assay type: functional, organism-based
# Summary of the method: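 MAVER-1 cells implanted s.c. in NSG mice. Groups: vehicle n=6, 9 mg/kg n=8, venetoclax 20 mg/kg n=8, combination n=10. Tumors measured daily by caliper in two perpendicular dimensions. Mean volumes ±SD tracked from therapy start (day 1).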
# Homo sapiens [18] = species: Homo sapiens; assay: Induction of apoptosis in human UPF1H cells assessed as induction of PARP1 cleavage at 12.5 to 100 nM after 24 hrs by immunoblot analysis; assay type: functional, cell-based; summary of the method: as §2
# Maver1 [19] = assay: Induction of apoptosis in human Maver1 cells assessed as reduction in MCL1 expression at 1.5 to 12.5 nM after 24 hrs by immunoblot analysis; assay type: functional, cell-based; summary of the method: as §2
# Mus musculus [20] = assay: Ex vivo antitumor activity against human UPF1H cells xenografted NSG mouse assessed as effect on BCL2 expression at 5 to 10 mg/kg, iv measured after 24 hrs by immunoblotting analysis; assay type: functional, organism-based
# Summary of the method: (§5)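 Female NSG mice, 8-12 weeks old, implanted s.c. with lymphoma cells. Once tumors were palpable, mice received a single tail-vein i.v. dose (5 or 10 mg/kg) of compound dissolved in PBS. Mice were euthanized 24 h later. Tumors were excised, filtered through 45 µm nylon mesh and lysed, then proteins were analysed by immunoblotting.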
# Mus musculus [21] = assay: Ex vivo antitumor activity against human Mino cells xenografted NSG mouse decrease in phosphorylation of Rb at 780 residue at 5 to 10 mg/kg, iv measured after 24 hrs by immunoblotting analysis; assay type: functional, organism-based; summary of the method: as §5
# Mus musculus [22] = assay: Ex vivo antitumor activity against human UPF1H cells xenografted NSG mouse decrease in phosphorylation of RNA polymerase 2 C-terminal domain at Ser 5 residue at 5 to 10 mg/kg, iv measured after 24 hrs by immunoblotting analysis; assay type: functional, organism-based; summary of the method: as §5
# Chain of Cyclin-dependent kinase 9 (Homo sapiens) (P50750 whole entry, the tested form may be a part): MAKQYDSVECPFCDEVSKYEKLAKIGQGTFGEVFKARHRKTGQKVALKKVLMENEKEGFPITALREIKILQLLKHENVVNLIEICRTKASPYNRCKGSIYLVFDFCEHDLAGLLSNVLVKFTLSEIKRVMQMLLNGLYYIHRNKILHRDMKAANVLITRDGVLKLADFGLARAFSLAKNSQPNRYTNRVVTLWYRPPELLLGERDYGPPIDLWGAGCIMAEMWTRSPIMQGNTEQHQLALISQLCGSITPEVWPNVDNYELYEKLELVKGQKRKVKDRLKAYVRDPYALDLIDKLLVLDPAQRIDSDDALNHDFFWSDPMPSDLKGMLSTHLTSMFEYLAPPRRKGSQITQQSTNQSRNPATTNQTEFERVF
structure (smiles),measurement,setting,value
CC(C)c1n[nH]c2c(NCc3ccc(-c4ccccn4)cc3)nc(SCCN)nc12,GI50,HT,22 nM
same,GI50,[1],11 nM
same,IC50,[1],11 nM
same,GI50,OCI-Ly3,7 nM
same,IC50,OCI-Ly3,7 nM
same,GI50,[2],23 nM
same,IC50,[2],23 nM
same,GI50,[3],12 nM
same,IC50,[3],12 nM
same,GI50,Z-138,13 nM
same,IC50,Z-138,13 nM
same,GI50,CCRF-CEM,33 nM
same,IC50,CCRF-CEM,33 nM
same,GI50,[4],23 nM
same,Activity,Homo sapiens [5],Active
same,Activity,Homo sapiens [6],Active
same,Activity,Homo sapiens [7],Active
same,Activity,Homo sapiens [8],inactive
same,inhibition,[9],Tde
same,TGI,Homo sapiens [10],Active
same,TGI,Maver1 [11],Active
same,TGI,Homo sapiens [12],Active
same,Activity,Mus musculus [13],Active
same,Activity,Mus musculus [14],Active
same,Activity,Mus musculus [15],inactive
same,Activity,Mus musculus [16],Active
same,TGI,Maver1 [17],Active
same,Activity,Homo sapiens [18],Active
same,Activity,Maver1 [19],Active
same,Activity,Mus musculus [20],inactive
same,Activity,Mus musculus [21],Active
same,Activity,Mus musculus [22],Active
